Publication PMC3961502 (The Journal of investigative dermatology, 2013)

Legend:
Type in all cases: cell-based, human
PDGFR-β = experiment: PDGFR signaling by Western blot; details: AHDF preincubated 1 h with 80 µM dynasore, 1 nM PDGF-BB in HBSS (Figure S9)
Summary of the method: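 AHDF primary dermal fibroblasts (passage 8–12, grown in DMEM/10% FBS) were stimulated with 1 nM PDGF-BB ± 10 µM peptide in HBSS. Cells were lysed in Tris pH 7.5 buffer with phosphatase and protease inhibitors, sonicated and boiled. Equal protein was run on 10% SDS-PAGE and blotted to nitrocellulose, blocked in 2% BSA/TBST, and probed overnight at 4°C. Detection used HRP-secondary chemiluminescence, with signal intensity quantified.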

[1] = test system: MCF-7 cells expressing GFP-PDGFR-β; experiment: PDGFR-GFP / TR-dextran co-localization; details: MCF-7 pre-incubated with 80 µM dynasore 1 h, then 1 nM PDGF-BB
Summary of the method: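 MCF-7 cells expressing GFP-PDGFR-β were pre-incubated 1 h with 80 µM dynasore in serum-free DMEM. They then received TR-dextran plus 1 nM PDGF-BB ± 10 µM peptide in HBSS for 15 min and were imaged by confocal microscopy. Both channel thresholds were set at 70, and >100 cells were scored per condition. Co-localization index = yellow pixels / (yellow + green pixels).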

AHDF [2] = experiment: cell morphology by phase contrast microscopy under nutrient deprivation; details: AHDF in HBSS 3 days; 1 nM PDGF, 10 µM P12
AHDF [3] = experiment: TUNEL apoptosis assay under nutrient deprivation; details: AHDF in HBSS, 3 days of starvation; 1 nM PDGF, 10 µM P12; >800 cells counted, n=6, mean

Row | Compound | PDGF-BB stimulated p-Akt signal in the presence of dynasore (PDGFR-β) | PDGF-BB-stimulated internalization of PDGFR-GFP under dynamin inhibition [1] | cell morphology (AHDF [2]) | apoptosis, %TUNEL+ (TUNEL positive/DAPI positive) (AHDF [3]) [%]
1 | O=C(N/N=C/c1ccc(O)c(O)c1)c1cc2ccccc2cc1O [dynasore] | inhibition | minimal internalization |  | 
2 | PDGF-BB: platelet-derived growth factor BB, purchased from Invitrogen |  |  | rounded or shriveled | 30
